According to ChEMBL document CHEMBL1125245, “Quinolone antibacterials: preparation and activity of bridged bicyclic analogues of the C7-piperazine” (J Med Chem, 1991):

Experiments:
[1] = system: Streptococcus pneumoniae; assay: In vivo protection against gram-positive Streptococcus pneumonia (SV-1) in mouse after oral administration.; type: functional; conditions: read-out: PD50
[2] = system: Escherichia coli; assay: In vivo protection against gram-negative Escherichia coli vogel in mouse after oral administration.; conditions: read-out: PD50
[3] = system: Escherichia coli; assay: In vivo protection against gram-negative Escherichia coli vogel in mouse after subcutaneous administration; conditions: sc, read-out: PD50
[4] = Compound evaluated in vitro against five gram-negative bacterial strains and geometric means of the minimum inhibitory concentrations (MIC) reported.; type: functional; design: unit not given here
Summary of the method: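 Geometric mean MIC across five Gram-negative strains (E. coli H560, E. coli Vogel, Enterobacter cloacae MA 2646, Klebsiella pneumoniae MGH-2, Proteus rettgeri M1771). Mean taken as antilog of the averaged log MIC values.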

[5] = system: Streptococcus pneumoniae; assay: In vivo protection against gram-positive Streptococcus pneumonia (SV-1) in mouse after subcutaneous administration; type: functional; conditions: sc, read-out: PD50
[6] = biological target: DNA gyrase (Escherichia coli, UniProt P0AES4+P0AES6); assay: Compound evaluated in vitro for the ability to inhibit gyrase.; type: protein-complex assay; conditions: read-out: I50 (converted)
Summary of the method: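 DNA gyrase isolated from Escherichia coli H560 cells; inhibition given as I50.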

[7] = Compound evaluated in vitro against five gram-positive bacterial strains and geometric means of the minimum inhibitory concentrations (MIC) reported.; type: functional; design: unit not given here
Summary of the method: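 Geometric mean MIC across five Gram-positive strains, taken as antilog of the averaged log MIC values.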

Compound `O=C(O)c1cn(C2CC2)c2cc(N3CC4CCC3CN4)c(F)cc2c1=O` (configuration not stated) has an ED50 [1] of over 100 mg/kg, an ED50 [2] of 5.5 mg/kg and an ED50 [3] of 0.7 mg/kg. For the same compound, the MIC [4] was 0.08, the ED50 [5] was 24 mg/kg and the IC50 [6] was 4.2 µM. The MIC [7] was 0.1.
